{"source": "ChEMBL document CHEMBL5724801", "about": "“EUbOPEN Chemogenomics Library - Multiplex” (2024)", "tested_on": "U2OS", "test": "Multiplex assay against U2OS", "format": "toxicity, cell-based", "details": "human", "method_in_brief": "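With compound added, live cells were imaged on a CQ1 microscope at 37°C and 5% CO2; staining with Hoechst33342, BioTracker Green Microtubule Cytoskeleton Dye, MitoTracker Red and Annexin V Alexa Fluor 680 had been done at seeding. The CellPathfinder machine-learning gating scheme split cells into Hoechst high-intensity objects or normal cells, normal cells into healthy, pyknosed or fragmented nuclei, and pyknosed cells into mitotic or apoptotic. The tubulin, mitochondrial-mass and membrane-permeability phenotypes are per cents of healthy-nucleus cells.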", "key": {"[1]": {"details": "12 h, 1 µM, compound concentration 1 uM"}, "[2]": {"details": "12 h, 10 µM, compound concentration 10 uM"}, "[3]": {"details": "24 h, 1 µM, compound concentration 1 uM"}, "[4]": {"details": "24 h, 10 µM, compound concentration 10 uM"}, "[5]": {"details": "48 h, 1 µM, compound concentration 1 uM"}, "[6]": {"details": "48 h, 10 µM, compound concentration 10 uM"}}, "note": "Where “and” joins values, the source holds several entries; their conditions need not be identical. Identical values can stand only once.", "data": [{"smiles": "Cc1ccc(C(C)(O)c2nc3ccccc3s2)c(C)c1", "note": "(centres undefined)", "values": [{"measurement": "Population Apoptotic (%)", "setting": "[1]", "value": "86% and 100%"}, {"measurement": "Population Fragmented Nuclei (%)", "setting": "[1]", "value": "19% and 17%"}, {"measurement": "Population Healthy Nuclei (%)", "setting": "[1]", "value": "70% and 78%"}, {"measurement": "Population Hoechst High Intensity Objects (%)", "setting": "[1]", "value": "3% and 0%"}, {"measurement": "Population Membrane Permeable-Phenotype (%)", "setting": "[1]", "value": "4% and 9%"}, {"measurement": "Population Mitochondria Different-Phenotype (%)", "setting": "[1]", "value": "1% and 4%"}, {"measurement": "Population Mitotic Cells (%)", "setting": "[1]", "value": "13% and 0%"}, {"measurement": "Population Normal (%)", "setting": "[1]", "value": "96% and 99%"}, {"measurement": "Population Pyknosed Nuclei (%)", "setting": "[1]", "value": "9% and 3%"}, {"measurement": "Population Tubulin-Different-Phenotype (%)", "setting": "[1]", "value": "2% and 5%"}, {"measurement": "Total Cell Count", "setting": "[1]", "value": "249 and 141"}, {"measurement": "Population Apoptotic (%)", "setting": "[2]", "value": "100% and 66%"}, {"measurement": "Population Fragmented Nuclei (%)", "setting": "[2]", "value": "25% and 18%"}, {"measurement": "Population Healthy Nuclei (%)", "setting": "[2]", "value": "67% and 77%"}, {"measurement": "Population Hoechst High Intensity Objects (%)", "setting": "[2]", "value": "2% and 4%"}, {"measurement": "Population Membrane Permeable-Phenotype (%)", "setting": "[2]", "value": "9% and 3%"}, {"measurement": "Population Mitochondria Different-Phenotype (%)", "setting": "[2]", "value": "3% and 1%"}, {"measurement": "Population Normal (%)", "setting": "[2]", "value": "97% and 95%"}, {"measurement": "Population Pyknosed Nuclei (%)", "setting": "[2]", "value": "6% and 3%"}, {"measurement": "Population Tubulin-Different-Phenotype (%)", "setting": "[2]", "value": "3% and 1%"}, {"measurement": "Total Cell Count", "setting": "[2]", "value": "234 and 89"}, {"measurement": "Population Apoptotic (%)", "setting": "[3]", "value": "92% and 90%"}, {"measurement": "Population Fragmented Nuclei (%)", "setting": "[3]", "value": "22% and 13%"}, {"measurement": "Population Healthy Nuclei (%)", "setting": "[3]", "value": "69% and 80%"}, {"measurement": "Population Hoechst High Intensity Objects (%)", "setting": "[3]", "value": "1% and 0%"}, {"measurement": "Population Membrane Permeable-Phenotype (%)", "setting": "[3]", "value": "4% and 6%"}, {"measurement": "Population Mitochondria Different-Phenotype (%)", "setting": "[3]", "value": "0% and 3%"}, {"measurement": "Population Mitotic Cells (%)", "setting": "[3]", "value": "7% and 10%"}, {"measurement": "Population Normal (%)", "setting": "[3]", "value": "98% and 99%"}, {"measurement": "Population Pyknosed Nuclei (%)", "setting": "[3]", "value": "8% and 6%"}, {"measurement": "Population Tubulin-Different-Phenotype (%)", "setting": "[3]", "value": "3% and 4%"}, {"measurement": "Total Cell Count", "setting": "[3]", "value": "327 and 159"}, {"measurement": "Population Apoptotic (%)", "setting": "[4]", "value": "88% and 75%"}, {"measurement": "Population Fragmented Nuclei (%)", "setting": "[4]", "value": "22% and 16%"}, {"measurement": "Population Healthy Nuclei (%)", "setting": "[4]", "value": "71% and 75%"}, {"measurement": "Population Hoechst High Intensity Objects (%)", "setting": "[4]", "value": "1% and 4%"}, {"measurement": "Population Membrane Permeable-Phenotype (%)", "setting": "[4]", "value": "5% and 3%"}, {"measurement": "Population Mitochondria Different-Phenotype (%)", "setting": "[4]", "value": "3% and 1%"}, {"measurement": "Population Mitotic Cells (%)", "setting": "[4]", "value": "11% and 25%"}, {"measurement": "Population Normal (%)", "setting": "[4]", "value": "98% and 95%"}, {"measurement": "Population Pyknosed Nuclei (%)", "setting": "[4]", "value": "6% and 7%"}, {"measurement": "Population Tubulin-Different-Phenotype (%)", "setting": "[4]", "value": 3, "unit": "%"}, {"measurement": "Total Cell Count", "setting": "[4]", "value": "272 and 113"}, {"measurement": "Population Apoptotic (%)", "setting": "[5]", "value": "88% and 94%"}, {"measurement": "Population Fragmented Nuclei (%)", "setting": "[5]", "value": "16% and 15%"}, {"measurement": "Population Healthy Nuclei (%)", "setting": "[5]", "value": "74% and 76%"}, {"measurement": "Population Hoechst High Intensity Objects (%)", "setting": "[5]", "value": "2% and 3%"}, {"measurement": "Population Membrane Permeable-Phenotype (%)", "setting": "[5]", "value": "5% and 6%"}, {"measurement": "Population Mitochondria Different-Phenotype (%)", "setting": "[5]", "value": "2% and 3%"}, {"measurement": "Population Mitotic Cells (%)", "setting": "[5]", "value": "11% and 5%"}, {"measurement": "Population Normal (%)", "setting": "[5]", "value": "97% and 96%"}, {"measurement": "Population Pyknosed Nuclei (%)", "setting": "[5]", "value": "9% and 8%"}, {"measurement": "Population Tubulin-Different-Phenotype (%)", "setting": "[5]", "value": "2% and 5%"}, {"measurement": "Total Cell Count", "setting": "[5]", "value": "442 and 215"}, {"measurement": "Population Apoptotic (%)", "setting": "[6]", "value": "96% and 85%"}, {"measurement": "Population Fragmented Nuclei (%)", "setting": "[6]", "value": "23% and 11%"}, {"measurement": "Population Healthy Nuclei (%)", "setting": "[6]", "value": "69% and 83%"}, {"measurement": "Population Hoechst High Intensity Objects (%)", "setting": "[6]", "value": "2% and 5%"}, {"measurement": "Population Membrane Permeable-Phenotype (%)", "setting": "[6]", "value": "6% and 5%"}, {"measurement": "Population Mitochondria Different-Phenotype (%)", "setting": "[6]", "value": 1, "unit": "%"}, {"measurement": "Population Normal (%)", "setting": "[6]", "value": "97% and 94%"}, {"measurement": "Population Pyknosed Nuclei (%)", "setting": "[6]", "value": "7% and 5%"}, {"measurement": "Population Tubulin-Different-Phenotype (%)", "setting": "[6]", "value": 4, "unit": "%"}, {"measurement": "Total Cell Count", "setting": "[6]", "value": "365 and 147"}]}]}
